In ChEMBL document CHEMBL5356943, “Development of anti-HBV agents targeting HBV capsid proteins” (RSC Med Chem, 2023):

Experiments:
[1] = (§1) Ratio of compound EC50 to N-((5-bromopyridin-2-yl)carbamothioyl)-4-chlorobenzamide EC50 for antiviral activity against Hepatitis B virus genotype C infected in chimeric humanized liver mouse model PXB cells assessed as inhibition of HBcrAg level treated with infected cells on day 2 and measured on day 12 to 14 by ELISA; type: functional; settings: time 10-12 day
Procedure, shortened: (§2)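 PXB hepatocytes received serially diluted compound on day 2 and HBV genotype C on day 0. After 20–28 h, cells were washed and compound-containing medium renewed. Supernatant antigen on days 12–14 was measured by ELISA to give EC50 (50% antigen reduction). Each value is expressed as a ratio to the EC50 of the parent lead compound in the same antigen assay.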

[2] = as §1, with “HBsAg” for “HBcrAg”; type: functional; settings: time 10-12 day; procedure, shortened: as §2
[3] = Cytotoxicity against human HepG2 cells assessed as reduction in cell viability incubated for 7 days by MTT assay; type: toxicity, cell-based; settings: time 7 day
Procedure, shortened: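 HepG2 (human hepatocellular carcinoma) viability by MTT assay, optical density read on a kinetic microplate reader. CC50 is the concentration giving 50% reduction of viability. Mean of at least two independent experiments.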

[4] = Cytotoxicity against human Huh-7 cells assessed as reduction in cell viability by MTT assay; type: toxicity, cell-based
Procedure, shortened: (§3)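 Each cell line cultured with serially diluted compound, then viability measured by MTT assay on a microplate reader. CC50 is the concentration giving 50% reduction of viability.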

[5] = Cytotoxicity against human Li-7 cells assessed as reduction in cell viability by MTT assay; type: toxicity, cell-based; procedure, shortened: as §3
[6] = Cytotoxicity against human HLE cells assessed as reduction in cell viability by MTT assay; type: toxicity, cell-based; procedure, shortened: as §3
[7] = Cytotoxicity against human LI90 cells assessed as reduction in cell viability by MTT assay; type: toxicity, cell-based; procedure, shortened: as §3
[8] = Cytotoxicity against human HuCCT-1 cells assessed as reduction in cell viability by MTT assay; type: toxicity, cell-based; procedure, shortened: as §3
[9] = Cytotoxicity against human RBE cells assessed as reduction in cell viability by MTT assay; type: toxicity, cell-based; procedure, shortened: as §3
[10] = Cytotoxicity against human SSP-25 cells assessed as reduction in cell viability by MTT assay; type: toxicity, cell-based; procedure, shortened: as §3
[11] = Cytotoxicity against human G415 cells assessed as reduction in cell viability by MTT assay; type: toxicity, cell-based; procedure, shortened: as §3
Hepatitis B virus [12] = assay: Antiviral activity against Hepatitis B virus genotype C infected in chimeric humanized liver mouse model PXB cells assessed as inhibition of HBcrAg level treated with infected cells on day 2 and measured on day 12 to 14 by ELISA; type: functional, organism-based
Procedure, shortened: (§4)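 Human hepatocytes (PXB cells) from chimeric humanized-liver mice were seeded in 96-well plates, with serially diluted compound in fresh medium added on day 2. HBV genotype C was added on day 0. After 20–28 h, cells were PBS-washed and medium plus compound replenished. Supernatants were harvested on days 12–14, and antigen was quantified by ELISA. EC50 is the concentration giving 50% antigen reduction.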

Hepatitis B virus [13] = assay: Antiviral activity against Hepatitis B virus genotype C infected in chimeric humanized liver mouse model PXB cells assessed as inhibition of HBsAg level treated with infected cells on day 2 and measured on day 12 to 14 by ELISA; type: functional, organism-based; procedure, shortened: as §4

| SMILES | Ratio EC50 [1] | Ratio EC50 [2] | CC50 at 168 h [3] [µM] | also measured |
| --- | --- | --- | --- | --- |
| O=C(NC(=S)Nc1ccc(Br)cn1)c1ccc(Br)cc1 | >12 | >4.8 | 41.8 | – |
| O=C(NC(=S)Nc1ccc(C(F)(F)F)cn1)c1ccc(O)cc1 | 0.86 | >4.8 | 23.7 | – |
| O=C(NC(=S)Nc1ccc(Br)cn1)c1ccc(C(F)(F)F)cc1 | 1.7 | 0.63 | > 100 | CC50 [4]: 92.7 µM; CC50 [5]: > 100 µM; CC50 [6]: > 100 µM; CC50 [7]: 62.1 µM; CC50 [8]: > 100 µM; CC50 [9]: 81.1 µM; CC50 [10]: 76.3 µM; CC50 [11]: > 100 µM |
| CC(C)c1ccc(C(=O)NC(=S)Nc2ccc(C(F)(F)F)cn2)cc1 | >12 | >4.8 | 61.9 | – |
| O=C(NC(=S)Nc1ccc(Cl)cn1)c1ccc(Cl)cc1 | 7.5 | 6.9 | 66.3 | – |
| COc1ccc(C(=O)NC(=S)Nc2ccc(C(F)(F)F)cn2)cc1 | >12 | >4.8 | 75.9 | – |
| O=C(NC(=S)Nc1cc2ccccc2cn1)c1ccc(Cl)cc1 | 2.9 | 31 | 79.1 | – |
| O=C(NC(=S)Nc1ccc(Br)cn1)c1ccc(Cl)cc1 | – | – | > 100 | EC50 (Hepatitis B virus [12]): 0.044 µM; EC50 (Hepatitis B virus [13]): 0.69 µM |
| Cc1ccc(C(=O)NC(=S)Nc2ccc(C(F)(F)F)cn2)cc1 | >12 | >4.8 | 89.8 | – |
| O=C(NC(=S)Nc1cc(-c2ccccc2)c(C(F)(F)F)cn1)c1ccc(Cl)cc1 | 22 | 11 | > 100 | – |
| O=C(NC(=S)Nc1ccc(C(F)(F)F)cn1)c1ccc(Cl)cc1 | 0.032 | 0.005 | > 100 | CC50 [4]: > 100 µM; CC50 [5]: > 100 µM; CC50 [6]: > 100 µM; CC50 [7]: > 100 µM; CC50 [8]: > 100 µM; CC50 [9]: > 100 µM; CC50 [10]: 61.3 µM; CC50 [11]: > 100 µM |
| O=C(NC(=S)Nc1ccc(C(F)(F)F)cn1)c1ccc(C(F)(F)F)cc1 | 16 | >2.9 | > 100 | – |
| CC(C)(C)c1ccc(C(=O)NC(=S)Nc2ccc(C(F)(F)F)cn2)cc1 | >12 | >4.8 | > 100 | – |
| O=C(NC(=S)Nc1ccc(C(F)(F)F)cn1)c1ccc(I)cc1 | >12 | >4.8 | > 100 | – |
| O=C(NC(=S)Nc1ccc(C(F)(F)F)cn1)c1ccc([N+](=O)[O-])cc1 | 2.7 | 0.37 | > 100 | – |
| O=C(NC(=S)Nc1ccc(F)cn1)c1ccc(Cl)cc1 | 6.2 | 8.1 | > 100 | – |
| O=C(NC(=S)Nc1ccc(C(F)(F)F)cn1)c1ccc(Br)cc1 | 3.8 | 2.7 | > 100 | – |
| O=C(NC(=S)Nc1ccc(C(F)(F)F)cn1)c1ccc(F)cc1 | >12 | >4.8 | 42.2 | – |
| Cc1ccc(NC(=S)NC(=O)c2ccc(Cl)cc2)nc1 | 3.7 | 3.8 | 43.8 | – |
| O=C(NC(=S)Nc1ccc([N+](=O)[O-])cn1)c1ccc(Cl)cc1 | 20 | 12 | > 100 | – |
| O=C(NC(=S)Nc1ccccn1)c1ccc(Cl)cc1 | 7.6 | 5.5 | 26.8 | – |
| C[C@H](Cn1cnc2c(N)ncnc21)OCP(=O)(O)O [TENOFOVIR ANHYDROUS] | – | – | – | EC50 (Hepatitis B virus [12]): 0.36 µM; EC50 (Hepatitis B virus [13]): > 2 µM |
